Dynein transport: blocks dynein driven cargo transport along microtubules | 3617.4 mouse cells, GR-EGFP nuclear translocation imaging; test concentration mostly 20 µM; stimulated with dexamethasone, 1 µM; hits give low values | z-score, hits read low | 220,000 tested, 0.47% active | AID 1381;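 active = plate z-score of nuclear minus cytoplasmic receptor signal below a set negative limit, without overly bright fluorescence or cell loss, cut at about -3.5 in these data, passing the limit was not always enough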;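 also: z-score of nuclear minus cytoplasmic ring GR-EGFP intensity difference per well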
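Also added – dexamethasone, 1.0 µM final · Buffer or medium – tet-free, stripped-serum medium · Schedule – induction 48 h, compound 1 h, agonist 30 min · Detection – formaldehyde fixation, Hoechst nuclear stain, 10x automated fluorescence imaging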
RAM network inh: yeast RAM network inhibition; S. cerevisiae dse1pr::URA3 reporter, 5-FOA growth OD615, 2 d; analog-sensitive cbk1-as2 kinase mutant strain; 190,000 tested, 1.8% active; inhibition, % at 50 µM;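 active = inhibition above a set limit, 3 SD over mean compound inhibition, cut at about 8.4% in these data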;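 also: 0% = DMSO-only wells with no growth and 100% = 10 µM 1-NA-PP1 full growth; inhibition rescues growth on 5-FOA so higher OD means more RAM inhibition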
p-CIP stab down: p/CIP protein destabilization. Q05BA5. F442A p/CIP-EGFP cells, EGFP fluorescence, 16 h. decrease of EGFP signal, % at 10 µM. 290,000 tested, 0.01% active. AID 1984;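 active = EGFP signal decrease of at least 30% at 10 µM or well 3 SD below plate mean, unless failing retest; inactive = the rest, including hits failing retest or dose response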
p47phox inh: blocks human p47phox regulatory protein of NADPH oxidases; P14598; p47phox/p22phox peptide binding, fluorescence polarization, 2 h; inhibition, % at 24.7 µM; 220,000 tested, 0.53% active; AID 1274;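 active = inhibition above about 30%, limit read from the data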;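 also: 0% = p47phox with labelled peptide and 100% = labelled peptide alone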
Target sequence (P14598 whole entry, looked up): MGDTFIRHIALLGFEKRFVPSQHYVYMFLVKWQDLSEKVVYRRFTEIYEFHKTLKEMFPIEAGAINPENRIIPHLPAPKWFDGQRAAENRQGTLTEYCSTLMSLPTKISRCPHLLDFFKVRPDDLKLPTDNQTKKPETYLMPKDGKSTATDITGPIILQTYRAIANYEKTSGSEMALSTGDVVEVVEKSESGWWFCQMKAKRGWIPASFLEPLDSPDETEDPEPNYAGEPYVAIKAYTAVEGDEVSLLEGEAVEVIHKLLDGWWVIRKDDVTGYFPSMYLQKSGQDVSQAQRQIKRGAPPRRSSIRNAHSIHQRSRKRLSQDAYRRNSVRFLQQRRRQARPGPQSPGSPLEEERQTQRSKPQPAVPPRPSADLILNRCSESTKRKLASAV
RAM 5-FOA: restores 5-FOA growth of efflux-deficient yeast; shares compounds with RAM network inh; S. cerevisiae efflux-deficient reporter strain, 5-FOA growth OD615, 2 days; max inhibition, %; 1,200 tested, under 10 active; call rule not given here;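 also: plate controls were vehicle for no effect and reference inhibitor for full effect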
Active calls of the source: *; x = no result given. Sampled rows, rich in hits. Any-hit rate of the full collection: about 1.9%.

SMILES | Dynein transport | RAM network inh | p-CIP stab down | p47phox inh | RAM 5-FOA
COc1ccc(-c2ccc(-c3noc(C(C)C)n3)c(OC)n2)cc1 | -0.486 | 15.0* | -16.5 | -42.7 | 3.5
Cc1cc(CSc2ccccc2)ccc1NC(=O)c1ccc(Br)cc1 | 0.629 | 3.8 | 4.9 | -7.2 | x
COc1cccc(C(=O)CSc2nnc(-c3cc(OC)c(OC)c(OC)c3)o2)c1 | 1.53 | 13.3* | 5.8 | -26.2 | 3.0
O=C(NCc1ccco1)c1ccc(S(=O)(=O)N2CCCc3ccccc32)cc1 | -0.233 | 7.4 | -1.8 | -3.7 | x
O=C(CCNS(=O)(=O)c1c(Cl)cccc1Cl)OCC(=O)c1ccccc1 | -0.518 | 0.9 | -12.1 | -9.9 | x
CC(CCc1ccco1)NC(=O)c1cccc2c1C(=O)N(C1CCCCC1)C2 (stereo not drawn) | -0.0557 | 12.0* | -4.6 | -12.9 | 0.8
CCCn1nc(C(=O)OCC(=O)Nc2cccc(OC)c2)c2ccccc2c1=O | 0.956 | 3.3 | -12.0 | -3.6 | x
COc1ccc(C(=O)/C=C/c2ccccc2)c(OC)c1 | -2.34 | -0.8 | -11.8 | -3.1 | x
C/C(=N\OC(=O)c1ccc(OC(C)C)cc1)c1ccc(C)c(C)c1 | 0.582 | 11.9* | 6.2 | -0.5 | 2.8
Cc1ccc(-c2noc(CCC(=O)N3CCN(c4cccc(C(F)(F)F)c4)CC3)n2)cc1 | -0.946 | 11.9* | -0.3 | -6.3 | 1.4
Cc1ccccc1NS(=O)(=O)c1cccc2nsnc12 | x | x | 5.7 | x | x
O=C(N=Nc1c(O)n(C2OC(=O)c3ccccc32)c2ccccc12)c1ccc(O)cc1 (stereo not drawn) | 0.343 | 12.3* | 6.7 | -0.3 | 4.2
Cc1cc(NC(=O)CSc2cc(Cl)ccc2Cl)n(-c2ccccc2)n1 | -0.461 | 2.6 | 1.5 | -10.9 | x
Cc1ccc(S(=O)(=O)NNC(=O)CCC(=O)Nc2ccccc2Cl)cc1 | x | x | -4.1 | x | x
CCOc1ccc(CNC(=O)CCc2cn(Cc3ccccc3)c3ccccc23)cc1 | -0.632 | 12.9* | -1.1 | 0.8 | 3.2
COc1ccccc1N1CCN(C(=O)c2ccc(N3CCCCS3(=O)=O)cc2)CC1 | x | x | 0.8 | x | x
C=C(C)CNC(=S)Nc1nc2c(cc1C(=O)OCC)CCCC2 | -0.256 | 11.8* | -1.1 | 0.0 | 2.7
Cn1c(SCC(=O)N2CCc3ccccc32)nnc1-c1ccc(S(=O)(=O)N2CCCC2)cc1 | -0.326 | 11.7* | -9.9 | -7.8 | 2.6
O=C(O)c1cc(Sc2ccc(Br)cc2)nc2ccccc12 | -0.337 | 11.4* | -8.2 | -9.2 | 2.6
COc1ccc(N=C2SC(C(=O)Nc3ccc4c(c3)OCO4)CC(=O)N2C)cc1 (stereo not drawn) | 0.0517 | 2.5 | -9.5 | 1.1 | x
COc1ccc(-c2nc3ccccc3c(=O)n2CCOc2ccccc2C)cc1 | 0.088 | 21.0* | 6.0 | -4.5 | 7.1
Cn1cc([N+](=O)[O-])c(C(=O)Nc2cc(Oc3cccnc3)cc([N+](=O)[O-])c2)n1 | -2.94 | 2.1 | -4.6 | -15.4 | x
CCOc1ccc2nc(SCCNS(=O)(=O)c3ccccc3)sc2c1 | -0.228 | 11.6* | -4.7 | -15.2 | 1.6
CN(C)CCNC(=O)c1ccc(Cl)s1 | 0.278 | -0.9 | -12.9 | 1.6 | x
C=CCN1C(=O)C(Cc2cccc(C)c2)SC1=Nc1ccc(C(=O)O)cc1 (stereo not drawn) | -0.353 | 14.6* | -6.9 | -11.4 | 1.3
SMILES | Dynein transport | RAM network inh | p-CIP stab down | p47phox inh | RAM 5-FOA
CN(c1cccc(NC(=O)CN(c2ccc(F)cc2)S(C)(=O)=O)c1)S(C)(=O)=O | 2.17 | 12.9* | -9.7 | -7.2 | 3.2
CC1CC(C)(C)NC(=S)N1CCC(=O)N1CCc2ccccc21 (stereo not drawn) | -0.668 | 0.7 | 4.6 | 24.7 | x
COc1cccc(-c2ccc(-c3noc(-c4cccs4)n3)c(OC)n2)c1 | 0.346 | 6.2 | 4.2 | -16.2 | x
CCOc1ccccc1C(=O)Nc1ccccc1O | -0.578 | -0.3 | -5.4 | 1.6 | x
CCCCCCCC(=O)Nc1cc(C(=O)NCCC)ccc1N1CCC2(CC1)CC(c1ccccc1)=NO2 | x | x | 4.5 | x | x
O=c1[nH]n(Cc2ccccc2)c2ccccc12 | x | x | -12.0 | x | x
O=C(CCN1C(=O)S/C(=C\c2ccccc2)C1=O)NC1CCS(=O)(=O)C1 (stereo not drawn) | x | x | -7.1 | x | x

Compound activity: PubChem, several laboratories
